pIC50: −log10 of the molar value. Activity calls are given as the source filed them. The rule behind the calls is not given here.
Assays:
Escherichia coli [1] = assay: Growth inhibition of Escherichia coli DH5[alpha] at 200 uM incubated for 16 hrs; type: functional; conditions: for inhibition of growth at 200 µM: read-out: GI
Procedure, shortened: (§1)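 E. coli DH5α grown at 37 °C in LB with shaking to OD600 0.6–0.7, then added to wells holding compound diluted from a 50 mM DMSO stock. Plates shaken at 37 °C, with OD600 read every 10 min over 16 h against an LB blank. Growth inhibition expressed as % of the no-inhibitor control.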

[2] = Inhibition of interaction of RNA polymerase beta' subunit CH-region and region 2.2 of RNA polymerase sigma factor RpoD/RNA polymerase sigma factor sigA (unknown origin) at 15 uM […] followed by incubation at room temperature for 1 hr by ELISA method
Bacillus subtilis [3] = assay: Growth inhibition of Bacillus subtilis 168 at 200 uM incubated for 16 hrs; type: functional; conditions: for inhibition of growth at 200 µM: Bacillus subtilis, 168, 16 h, read-out: GI
Bacillus subtilis [4] = assay: Growth inhibition of Bacillus subtilis 168 assessed as effect on exponential phase of bacterial growth at 200 uM incubated for 16 hrs; type: functional; conditions: Bacillus subtilis, 168, 16 h; read-out: GI
Escherichia coli [5] = assay: Growth inhibition of Escherichia coli DH5[alpha] assessed as effect on exponential phase of bacterial growth at 200 uM incubated for 16 hrs; type: functional; conditions: read-out: GI; procedure, shortened: as §1
[6] = Inhibition of interaction of RNA polymerase beta' subunit CH-region and region 2.2 of RNA polymerase sigma factor RpoD/RNA polymerase sigma factor sigA (unknown origin) pre-incubated at 37 degC for 15 mins with enzyme followed by incubation at room temperature for 1 hr by ELISA method
Escherichia coli [7] = assay: Growth inhibition of Escherichia coli DH5[alpha] incubated for 16 hrs; type: functional; procedure, shortened: as §1
Bacillus subtilis [8] = assay: Growth inhibition of Bacillus subtilis 168 incubated for 16 hrs; type: functional
Staphylococcus aureus = assay: Growth inhibition of Staphylococcus aureus at 200 uM incubated for 16 hrs; type: functional; conditions: read-out: GI

Compound	inhibition of growth at 200 µM (Escherichia coli [1])	inhibition [2]	growth inhibition (GI) (Bacillus subtilis [3])	inhibition of growth at 200 µM (Bacillus subtilis [3])	also measured
O=C(C(=O)N1CCOCC1)c1c[nH]c2ccccc12	4%	39%	inactive	–	–
COc1cc(OC)c2c(C)c(C(=O)C(=O)N3CCCCC3)[nH]c2c1	–	17%	inactive	–	growth inhibition (GI) (Escherichia coli [1]): inactive
O=C(C(=O)N1CCN(Cc2ccccc2)CC1)c1c[nH]c2ccccc12	6%	21%	–	70%	–
COc1cc(OC)c2c(-c3ccc(Cl)cc3)c[nH]c2c1C(=O)NNc1ccccc1	21%	60%	inactive	–	–
COc1cc(OC)c2c(-c3ccc(Cl)cc3)c[nH]c2c1C(=O)Nc1ccc(C)cc1	13%	–	–	13%	–
O=C(C(=O)N1CCN(c2ccccn2)CC1)c1c[nH]c2ccccc12	4%	27%	–	10%	–
COc1cc(OC)c2c(-c3ccc(Cl)cc3)c(C(=O)N3CCOCC3)[nH]c2c1	42%	inactive	inactive	–	–
COc1cc(OC)c2c(-c3ccc(Br)cc3)c[nH]c2c1C(=O)C(=O)N1CCCCC1	26%	32%	–	14%	–
COc1cc(OC)c2c(-c3ccc(Br)cc3)c(C(=O)C(=O)N3CCCCC3)[nH]c2c1	7%	39%	–	22%	–
COc1cc(OC)c2c(C)c(C(=O)C(=O)N3CCN(c4ccccn4)CC3)[nH]c2c1	38%	48%	–	14%	–
COc1cc(OC)c2c(-c3ccc(Br)cc3)c[nH]c2c1C(=O)C(=O)Nc1ccccc1	33%	34%	–	36%	–
COc1cc(OC)c2c(-c3ccc(Cl)cc3)c(C(=O)C(=O)N3CCCCC3)[nH]c2c1	18%	inactive	inactive	–	–
COc1cc(OC)c2c(-c3ccc(Br)cc3)c[nH]c2c1C(=O)C(=O)NNc1ccccc1	24%	34%	–	10%	–
COc1cc(OC)c2c(-c3ccc(Cl)cc3)c[nH]c2c1C(=O)C(=O)Nc1ccccc1	23%	23%	–	26%	–
COc1cc(OC)c2c(-c3ccc(Br)cc3)c(C(=O)C(=O)N3CCCC3)[nH]c2c1	–	inactive	inactive	–	growth inhibition (GI) (Escherichia coli [1]): inactive
COc1cc(OC)c2c(C)c(C)[nH]c2c1C(=O)C(=O)N1CCN(c2ccccn2)CC1	13%	27%	–	12%	–
COc1cc(OC)c2c(-c3ccc(Cl)cc3)c[nH]c2c1C(=O)C(=O)N1CCCCC1	–	inactive	inactive	–	growth inhibition (GI) (Escherichia coli [1]): inactive
COc1cc(OC)c2c(C)c(C)[nH]c2c1C(=O)C(=O)N1CCOCC1	–	7%	–	–	growth inhibition (GI) (Escherichia coli [1]): inactive; inhibition of growth at 200 µM (Bacillus subtilis [4]): 42%
COc1cc(OC)c2c(-c3ccc(Br)cc3)c[nH]c2c1C(=O)Nc1ccccc1	13%	49%	–	7%	–
CCOC(=O)CNC(=O)C(=O)c1[nH]c2cc(OC)cc(OC)c2c1-c1ccc(Cl)cc1	53%	42%	inactive	–	–

Compound	inhibition of growth at 200 µM (Escherichia coli [1])	inhibition [2]	growth inhibition (GI) (Bacillus subtilis [3])	inhibition of growth at 200 µM (Bacillus subtilis [3])	also measured
COc1cc(OC)c2c(-c3ccc(Cl)cc3)c[nH]c2c1C(=O)C(=O)N1CCOCC1	–	inactive	inactive	–	inhibition of growth at 200 µM (Escherichia coli [5]): 38%
COc1cc(OC)c2c(-c3ccc(Br)cc3)c[nH]c2c1C(=O)C(=O)N1CCOCC1	–	31%	inactive	–	pIC50 [6]: 4.47; GI (Escherichia coli [7]): >100 µM; inhibition of growth at 200 µM (Escherichia coli [5]): 59%
COc1cc(OC)c2c(C)c(C)[nH]c2c1C(=O)C(=O)N1CCCCC1	24%	39%	–	–	inhibition of growth at 200 µM (Bacillus subtilis [4]): 57%
COc1cc(OC)c2c(-c3ccc(Br)cc3)c[nH]c2c1C(=O)NNc1ccccc1	23%	44%	inactive	–	–
COc1cc(OC)c2c(C)c(C(=O)C(=O)N3CCOCC3)[nH]c2c1	2%	33%	–	2%	–
COc1cc(OC)c2c(C)c(C(=O)C(=O)N3CCCC3)[nH]c2c1	–	44%	inactive	–	growth inhibition (GI) (Escherichia coli [1]): inactive
COc1cc(OC)c2c(-c3ccc(Br)cc3)c[nH]c2c1C(=O)C(=O)Nc1ccc(C)cc1	29%	–	inactive	–	–
COc1cc(OC)c2c(-c3ccccc3)c(C(=O)C(=O)N3CCOCC3)oc2c1	6%	29%	–	–	pIC50 [6]: 4.15; GI (Bacillus subtilis [8]): >100 µM; inhibition of growth at 200 µM (Bacillus subtilis [4]): 70%
O=C(C(=O)N1CCCCC1)c1c[nH]c2ccccc12	9%	37%	–	12%	–
COc1cc(OC)c2c(-c3ccc(Cl)cc3)c[nH]c2c1C(=O)C(=O)Nc1ccc(C)cc1	20%	37%	inactive	–	–
COc1cc(OC)c2c(-c3ccc(Cl)cc3)c[nH]c2c1C(=O)C(=O)N1CCCC1	23%	inactive	–	–	inhibition of growth at 200 µM (Staphylococcus aureus): 60%
COc1cc(OC)c2c(C)c(C(=O)C(=O)N3CCN(C)CC3)[nH]c2c1	–	44%	inactive	–	growth inhibition (GI) (Escherichia coli [1]): inactive
COc1cc(OC)c2c(-c3ccc(Br)cc3)c[nH]c2c1C(=O)Nc1ccc(C)cc1	12%	–	–	36%	–
COc1cc(OC)c2c(-c3ccc(Cl)cc3)c[nH]c2c1C(=O)C(=O)NNc1ccccc1	20%	26%	inactive	–	–
COc1cc(OC)c2c(-c3ccc(Cl)cc3)c(C(=O)C(=O)N3CCOCC3)[nH]c2c1	37%	27%	–	–	inhibition of growth at 200 µM (Bacillus subtilis [4]): 37%
COc1cc(OC)c2c(-c3ccc(Br)cc3)c[nH]c2c1C(=O)C(=O)N1CCN(Cc2ccccc2)CC1	6%	8%	inactive	–	–
COc1cc(OC)c2c(-c3ccccc3)c(C(=O)C(=O)N3CCN(c4ccccn4)CC3)oc2c1	10%	41%	–	3%	–
COc1cc(OC)c2c(C)c(C(=O)C(=O)N3CCN(Cc4ccccc4)CC3)[nH]c2c1	16%	46%	–	7%	–
COc1cc(OC)c2c(-c3ccc(Br)cc3)c(C(=O)C(=O)N3CCN(c4ccccn4)CC3)[nH]c2c1	38%	25%	–	19%	–

— ChEMBL document CHEMBL3399983, “Synthesis and biological activity of novel mono-indole and mono-benzofuran inhibitors of bacterial transcription initiation complex formation” (Bioorg Med Chem, 2015)
